Test [1] concerns the target T1, Carboxypeptidase D (Homo sapiens) (UniProt O75976).
T1 sequence (whole entry): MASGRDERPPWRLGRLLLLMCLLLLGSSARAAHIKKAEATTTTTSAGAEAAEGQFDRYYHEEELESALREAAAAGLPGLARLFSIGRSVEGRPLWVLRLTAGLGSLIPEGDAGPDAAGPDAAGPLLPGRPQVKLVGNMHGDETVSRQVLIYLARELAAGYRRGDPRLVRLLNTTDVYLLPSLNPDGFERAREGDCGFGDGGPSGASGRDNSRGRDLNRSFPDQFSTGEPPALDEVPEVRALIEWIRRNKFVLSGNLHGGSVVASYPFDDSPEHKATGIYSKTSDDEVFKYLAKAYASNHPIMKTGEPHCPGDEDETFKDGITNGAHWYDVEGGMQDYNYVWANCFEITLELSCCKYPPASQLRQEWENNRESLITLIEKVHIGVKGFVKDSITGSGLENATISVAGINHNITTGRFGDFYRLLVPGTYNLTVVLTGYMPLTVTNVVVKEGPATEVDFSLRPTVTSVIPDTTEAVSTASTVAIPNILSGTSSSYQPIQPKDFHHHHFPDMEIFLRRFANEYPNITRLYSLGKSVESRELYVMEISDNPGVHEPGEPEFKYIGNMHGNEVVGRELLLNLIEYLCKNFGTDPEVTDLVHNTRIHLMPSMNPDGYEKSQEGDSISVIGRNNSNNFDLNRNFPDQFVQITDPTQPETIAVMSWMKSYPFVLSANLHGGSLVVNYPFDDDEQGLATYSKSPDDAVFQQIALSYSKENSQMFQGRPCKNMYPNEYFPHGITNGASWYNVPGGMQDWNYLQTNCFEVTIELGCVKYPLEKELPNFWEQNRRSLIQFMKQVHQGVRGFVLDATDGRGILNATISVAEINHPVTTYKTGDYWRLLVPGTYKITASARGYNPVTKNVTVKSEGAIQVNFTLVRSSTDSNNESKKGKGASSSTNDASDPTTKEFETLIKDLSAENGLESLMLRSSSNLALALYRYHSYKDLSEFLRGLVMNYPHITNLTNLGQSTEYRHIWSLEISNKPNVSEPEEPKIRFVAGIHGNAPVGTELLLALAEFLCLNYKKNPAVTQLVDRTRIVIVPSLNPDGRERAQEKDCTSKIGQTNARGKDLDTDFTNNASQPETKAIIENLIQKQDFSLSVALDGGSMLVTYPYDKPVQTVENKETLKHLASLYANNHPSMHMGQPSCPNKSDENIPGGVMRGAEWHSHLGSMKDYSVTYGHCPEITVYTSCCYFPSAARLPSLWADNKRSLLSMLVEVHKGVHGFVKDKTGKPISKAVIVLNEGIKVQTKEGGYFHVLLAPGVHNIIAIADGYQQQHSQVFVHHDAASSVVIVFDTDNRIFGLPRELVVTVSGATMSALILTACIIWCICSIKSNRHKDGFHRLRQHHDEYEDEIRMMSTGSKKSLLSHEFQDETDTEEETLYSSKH
Nature of the test: Inhibition of human CPD at 1 nM to 1 mM using AAFA as substrate preincubated for 45 mins to 2 hrs measured at 30 sec intervals for 15 mins by UV/vis-spectrophotometry. A digest of the protocol:
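hCPD was used at 2.0x10-8 M with AAFA substrate at 1.0x10-4 M, monitored at 355 nm. Buffer was 20 mM Tris-HCl pH 7.5, 100 mM NaCl, 1% DMSO, 0.05% Brij-35. Preincubation was 45 min at 37 °C. Residual activity at a range of inhibitor concentrations was measured from initial rates (30 sec reads, 15 min), in triplicate. Kiapp came from the tight-binding fit.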

Another test concerns the target T2, Carboxypeptidase A4 (Homo sapiens, UniProt Q9UI42).
T2 sequence (Q9UI42 whole entry): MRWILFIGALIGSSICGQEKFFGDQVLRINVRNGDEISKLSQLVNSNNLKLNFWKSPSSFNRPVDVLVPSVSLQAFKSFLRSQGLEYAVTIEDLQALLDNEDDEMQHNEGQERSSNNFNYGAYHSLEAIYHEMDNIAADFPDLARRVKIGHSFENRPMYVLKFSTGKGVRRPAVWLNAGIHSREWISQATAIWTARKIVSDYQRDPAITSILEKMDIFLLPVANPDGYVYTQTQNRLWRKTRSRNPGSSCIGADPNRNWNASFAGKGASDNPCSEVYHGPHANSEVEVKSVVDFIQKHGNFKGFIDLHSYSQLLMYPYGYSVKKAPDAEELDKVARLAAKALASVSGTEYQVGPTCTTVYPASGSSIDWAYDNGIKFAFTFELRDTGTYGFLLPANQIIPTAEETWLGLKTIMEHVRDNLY
Nature of the test: Inhibition of human CPA4 using AAFP as substrate preincubated for 45 mins to 2 hrs measured at 30 sec intervals for 15 mins by UV/vis-spectrophotometry. A digest of the protocol: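 Enzyme was hCPA4 at 4.3x10-8 M, with 1.0x10-4 M AAFP and detection at 355 nm. Inhibitor and enzyme were preincubated 45 min at 37 °C, then initial velocities were taken over 15 min (30 sec reads), in triplicate. Kiapp was obtained from the tight-binding fit.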

Test [2] concerns the target T3, Carboxypeptidase B (Homo sapiens) (UniProt P15086).
T3 sequence (whole entry): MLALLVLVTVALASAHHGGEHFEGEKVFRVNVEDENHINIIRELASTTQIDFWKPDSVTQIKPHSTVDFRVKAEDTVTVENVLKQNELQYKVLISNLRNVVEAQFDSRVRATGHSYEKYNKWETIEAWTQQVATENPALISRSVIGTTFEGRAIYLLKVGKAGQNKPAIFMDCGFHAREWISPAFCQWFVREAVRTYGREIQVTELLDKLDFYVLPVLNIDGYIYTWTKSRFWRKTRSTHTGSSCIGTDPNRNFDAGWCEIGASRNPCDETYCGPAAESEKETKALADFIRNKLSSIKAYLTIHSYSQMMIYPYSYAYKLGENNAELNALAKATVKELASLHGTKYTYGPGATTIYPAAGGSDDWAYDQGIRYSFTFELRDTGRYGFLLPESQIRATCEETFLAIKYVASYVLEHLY
The test can be described thus: Inhibition of human CPB1 at 1 nM to 1 mM using AAFA as substrate preincubated for 45 mins to 2 hrs measured at 30 sec intervals for 15 mins by UV/vis-spectrophotometry. A digest of the protocol:
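hCPB1 was used at 6.0x10-9 M with 1.0x10-4 M AAFA, read at 355 nm. After 45 min preincubation with inhibitor at 37 °C, residual activity at varied inhibitor concentrations was followed for 15 min at 30 sec intervals, in triplicate. Kiapp was fitted with the tight-binding equation.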

The Ki is the equilibrium dissociation constant of an inhibitor or competing ligand from its target.

Activity calls are given as the source filed them. The calls are words filed in the database; no cut-off is given here.

For the molecule `CC(=O)N[C@@H](CCC(=O)O)C(=O)N[C@@H](C)P(=O)(O)C[C@@H](CCc1ccccc1)C(=O)O`, the inhibition result in test [1] and in test [2] was “inactive” in each case. Also, the Ki at Carboxypeptidase A4 was determined as 38.6 nM.

For `C[C@H](NC(=O)[C@H](Cc1ccc(O)cc1)NC(=O)COCCOCCN)P(=O)(O)C[C@@H](CCc1ccccc1)C(=O)O`, the inhibition entry in test [1] and in test [2] was “inactive” throughout. The inhibition constant (Ki) at Carboxypeptidase A4 turned out to be 5.4 nM.

As for `C[C@H](NC(=O)[C@H](Cc1ccc(O)cc1)NC(=O)COCCOCCNC(=O)CCOCCOCCOCCNC(=O)CCc1ccc(C(=C\C=C2\N(CCCCS(=O)(=O)O)c3ccc4c(S(=O)(=O)[O-])cc(S(=O)(=O)O)cc4c3C2(C)C)/C=C/C2=[N+](CCCCS(=O)(=O)O)c3ccc4c(S(=O)(=O)O)cc(S(=O)(=O)O)cc4c3C2(C)C)cc1)P(=O)(O)C[C@@H](CCc1ccccc1)C(=O)O`, the inhibition entry in test [1] and in test [2] was “inactive” throughout. At Carboxypeptidase A4, this molecule had a Ki of 5.7 nM.

Consider `CC(=O)NCCOCCOCC(=O)N[C@@H](Cc1ccc(O)cc1)C(=O)N[C@@H](C)P(=O)(O)C[C@@H](CCc1ccccc1)C(=O)O`, for which the inhibition result in test [1] and in test [2] was “inactive” in each case. On Carboxypeptidase A4, the affinity corresponds to a Ki of 3.5 nM.

`CC(=O)N[C@@H](CC(C)C)C(=O)N[C@@H](Cc1ccccc1)P(=O)(O)C[C@@H](CCc1ccccc1)C(=O)O`: the inhibition result in test [1] and in test [2] was “inactive” each time. The Ki on Carboxypeptidase A4 amounted to 1.9 nM.

On to `CC(=O)N[C@@H](CC(C)C)C(=O)N[C@@H](C)P(=O)(O)C[C@@H](CCc1ccccc1)C(=O)O`, for which the inhibition result in test [1] and in test [2] was “inactive” in each case. Also, the affinity at Carboxypeptidase A4, expressed as Ki, was 3.3 nM.

`CC(=O)N[C@@H](CO)C(=O)N[C@@H](C)P(=O)(O)C[C@@H](CCc1ccccc1)C(=O)O`: the inhibition entry in test [1] and in test [2] was “inactive” each time. The molecule further gave an inhibition constant (Ki) at Carboxypeptidase A4 of 60.6 nM.

With `CC(=O)N[C@@H](CCCCN)C(=O)N[C@@H](C)P(=O)(O)C[C@@H](CCc1ccccc1)C(=O)O`, the inhibition result in test [1] and in test [2] was “inactive” in each case. At Carboxypeptidase A4, this molecule came in with an inhibition constant Ki of 25.4 nM.

As for `CC(=O)N[C@@H](Cc1ccc(O)cc1)C(=O)N[C@@H](C)P(=O)(O)C[C@@H](CCc1ccccc1)C(=O)O`, the inhibition result in test [1] and in test [2] was “inactive” in each case. Moreover, on Carboxypeptidase A4, the inhibitory constant (Ki) came to 2.6 nM.

Regarding `CC(=O)N1CCC[C@H]1C(=O)N[C@@H](C)P(=O)(O)C[C@@H](CCc1ccccc1)C(=O)O`, the inhibition entry in test [1] and in test [2] was “inactive” throughout. For the same molecule, the inhibition constant Ki at Carboxypeptidase A4 is 7.5 nM.

The values are drawn from ChEMBL document CHEMBL4411328, “Synthesis and Structural/Functional Characterization of Selective M14 Metallocarboxypeptidase Inhibitors Based on Phosphinic Pseudopeptide Scaffold: Implications on the Design of Specific Optical Probes” (J Med Chem, 2019).
